Structures are written as SMILES. Some results are limits rather than exact numbers.

The subject of experiment [1] is Rattus norvegicus. Nature of the experiment: In vivo antihistaminic activity using compound 48/80 induced lethality test after 1 hr of subcutaneous administration in rat. The note with it: sc. The class given is functional. In short, it runs like this: (§1)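 Protection was survival for 4 h after challenge. ED50 with confidence limits was calculated by Finney from five rats per dose and at least three doses of a geometric series (0.0025–40 mg/kg). Estimated ED50 used at least two rats per dose.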

The test system of experiment [2] is Rattus norvegicus. Nature of the experiment: In vivo antihistaminic activity using compound 48/80 induced lethality test in rat after 2 hr of oral administration. The class given is functional. The method in brief: as §1

In the case of `Fc1ccc(Cn2c(NC3CCN(CCCCOc4ccccc4)CC3)nc3ccccc32)cc1`, the ED50 in the experiment on Rattus norvegicus [1] and in the experiment on Rattus norvegicus [2] was 0.63 mg/kg throughout.

For `Fc1ccc(Cn2c(NC3CCN(CCc4ccc(OCc5ccccc5)cc4)CC3)nc3ccccc32)cc1`, in the experiment with Rattus norvegicus [1], it took a dose of 2.5 mg/kg to reach the 50% effect level (ED50).

`CSc1ccc(CCN2CCC(Nc3nc4ccccc4n3Cc3ccc(F)cc3)CC2)cc1`: the ED50 in the experiment with Rattus norvegicus [1] is 0.63 mg/kg; with Rattus norvegicus [2], 1.25 mg/kg.

Turning to `Cl.NCCN1CCC(Nc2nc3ccccc3n2Cc2ccc(F)cc2)CC1`, the ED50 in the experiment with Rattus norvegicus [1] was 1.25 mg/kg; in the experiment on Rattus norvegicus [2] it was above 2.5 mg/kg.

Turning to `CCOC(=O)COc1ccc(CCN2CCC(Nc3nc4ccccc4n3Cc3ccc(F)cc3)CC2)cc1`, the ED50 in the experiment on Rattus norvegicus [1] is 0.16 mg/kg; with Rattus norvegicus [2], above 2.5 mg/kg.

In the case of `Fc1ccc(Cn2c(NC3CCN(CCc4ccccc4)CC3)nc3cc(Cl)ccc32)cc1`, in the experiment with Rattus norvegicus [1], the ED50 was above 2.5 mg/kg.

Regarding `NC(=O)COc1ccc(CCN2CCC(Nc3nc4ccccc4n3Cc3ccc(F)cc3)CC2)cc1`, the ED50 in the experiment with Rattus norvegicus [1] stood at 1.25 mg/kg; with Rattus norvegicus [2] it was 2.5 mg/kg.

With `Cl.Fc1ccc(CCN2CCC(Nc3nc4ccccc4n3Cc3ccc(F)cc3)CC2)cc1`, the ED50 in the experiment with Rattus norvegicus [1] was 0.31 mg/kg; in the experiment on Rattus norvegicus [2] it was above 2.5 mg/kg.

`COc1ccc(C(=O)Oc2ccc(CCN3CCC(Nc4nc5ccccc5n4Cc4ccc(F)cc4)CC3)cc2)cc1`: the ED50 in the experiment on Rattus norvegicus [1] was found to be 0.63 mg/kg; in the experiment on Rattus norvegicus [2] it was 0.16 mg/kg.

For the compound `CN(C)CCN1CCC(Nc2nc3ccccc3n2Cc2ccc(F)cc2)CC1`, in the experiment with Rattus norvegicus [1], it took a dose of 0.63 mg/kg to reach the 50% effect level (ED50).

For the compound `CS(=O)(=O)c1ccc(CCN2CCC(Nc3nc4ccccc4n3Cc3ccc(F)cc3)CC2)cc1`, the ED50 with Rattus norvegicus [1] is 1.25 mg/kg; with Rattus norvegicus [2], above 2.5 mg/kg.

In the case of `OC(COc1ccccc1)CN1CCC(Nc2nc3ccccc3n2Cc2ccc(F)cc2)CC1` (configuration not stated), the ED50 in the experiment on Rattus norvegicus [1] was 0.63 mg/kg; with Rattus norvegicus [2] it was 1.25 mg/kg.

`CCn1nnn(CCN2CCC(Nc3nc4ccccc4n3Cc3ccc(F)cc3)CC2)c1=O`: the values for the ED50 in the experiment on Rattus norvegicus [1] and in the experiment on Rattus norvegicus [2] were 0.16 mg/kg and above 2.5 mg/kg, respectively.

As for `COc1ccc(OCCCN2CCC(Nc3nc4ccccc4n3Cc3ccc(F)cc3)CC2)cc1`, the ED50 in the experiment on Rattus norvegicus [1] and with Rattus norvegicus [2] was 0.31 mg/kg in each case.

Compound `Fc1ccc(Cn2c(NC3CCN(CCN(Cc4ccccc4)Cc4ccccc4)CC3)nc3ccccc32)cc1` registered an ED50 in the experiment on Rattus norvegicus [1] above 2.5 mg/kg.

As for `O=C(NCCN1CCC(Nc2nc3ccccc3n2Cc2ccc(F)cc2)CC1)c1ccc(F)cc1`, the ED50 in the experiment on Rattus norvegicus [1] was 0.31 mg/kg; in the experiment on Rattus norvegicus [2], 2.5 mg/kg.

Turning to `COc1ccccc1OCC(O)CN1CCC(Nc2nc3ccccc3n2Cc2ccc(F)cc2)CC1` (configuration not stated), the ED50 in the experiment with Rattus norvegicus [1] stood at 1.25 mg/kg; in the experiment on Rattus norvegicus [2], 0.63 mg/kg.

`Fc1ccc(Cn2c(NC3CCN(C/C=C/c4ccccc4)CC3)nc3ccccc32)cc1`: the figures for the ED50 with Rattus norvegicus [1] and in the experiment with Rattus norvegicus [2] were 1.25 mg/kg and above 2.5 mg/kg, respectively.

In the case of `Nc1ccc(CCN2CCC(Nc3nc4ccccc4n3Cc3ccc(F)cc3)CC2)cc1`, the ED50 with Rattus norvegicus [1] was found to be 0.31 mg/kg; with Rattus norvegicus [2], 0.63 mg/kg.

As for `CNC(=O)NCCN1CCC(Nc2nc3ccccc3n2Cc2ccc(F)cc2)CC1`, the ED50 is 0.02 mg/kg with Rattus norvegicus [1] and above 2.5 mg/kg in the experiment with Rattus norvegicus [2].

In the case of `COC(=O)COc1ccc(CCN2CCC(Nc3nc4ccccc4n3Cc3ccc(F)cc3)CC2)cc1`, the ED50 in the experiment with Rattus norvegicus [1] was determined as 2.5 mg/kg.

Consider `Cc1cc(CCN2CCC(Nc3nc4ccccc4n3Cc3ccc(F)cc3)CC2)ccc1OCc1ccccc1`, for which the ED50 with Rattus norvegicus [1] was above 2.5 mg/kg.

As for `CC(=O)c1ccc(OCC(O)CN2CCC(Nc3nc4ccccc4n3Cc3ccc(F)cc3)CC2)cc1` (configuration not stated), the results for the ED50 in the experiment on Rattus norvegicus [1] and in the experiment with Rattus norvegicus [2] were 0.63 mg/kg and 1.25 mg/kg, respectively.

For the compound `CCOc1ccc(CCN2CCC(Nc3nc4ccccc4n3Cc3ccc(F)cc3)CC2)cc1`, the ED50 was found to be 1.25 mg/kg in the experiment with Rattus norvegicus [1] and 0.16 mg/kg in the experiment with Rattus norvegicus [2].

For `COc1ccc(SCCCN2CCC(Nc3nc4ccccc4n3Cc3ccc(F)cc3)CC2)cc1`, in the experiment on Rattus norvegicus [1], the ED50 was 2.5 mg/kg.

Regarding `Fc1ccc(Cn2c(NC3CCN(CCc4ccccn4)CC3)nc3ccccc32)cc1`, the ED50 in the experiment with Rattus norvegicus [1] came to 0.16 mg/kg; in the experiment on Rattus norvegicus [2] it was 0.63 mg/kg.

For the compound `Cl.Fc1ccc(Cn2c(NC3CCN(CCN4CCOCC4)CC3)nc3ccccc32)cc1`, the values for the ED50 with Rattus norvegicus [1] and with Rattus norvegicus [2] were 0.31 mg/kg and 2.5 mg/kg, respectively.

In the experiment on Rattus norvegicus [1], `CC(Cc1ccccc1)N1CCC(Nc2nc3ccccc3n2Cc2ccc(F)cc2)CC1` (configuration not stated) yielded an ED50 of 2.5 mg/kg.

As to `Fc1ccc(Cn2c(NC3CCN(CCCNc4ccccc4)CC3)nc3ccccc32)cc1`, the ED50 came to 0.63 mg/kg in the experiment with Rattus norvegicus [1] and 2.5 mg/kg with Rattus norvegicus [2].

On to `COc1ccc(CCN2CCC(Nc3nc4ccccc4n3Cc3ccc(F)cc3)CC2)c(OC)c1.Cl`, for which the ED50 in the experiment with Rattus norvegicus [1] and with Rattus norvegicus [2] was 0.31 mg/kg throughout.

`Cl.N#CC1(c2ccccc2)CCC(N2CCC(Nc3nc4ccccc4n3Cc3ccc(F)cc3)CC2)CC1` (configuration not stated) yielded an ED50 with Rattus norvegicus [1] above 2.5 mg/kg.

Take `Fc1ccc(Cn2c(NC3CCN(CCNCc4ccccc4)CC3)nc3ccccc32)cc1`: the ED50 in the experiment with Rattus norvegicus [1] was 1.25 mg/kg; with Rattus norvegicus [2], above 2.5 mg/kg.

In the case of `COc1ccc(CCN2CCC(Nc3nc4ccccc4n3Cc3ccc(F)cc3)CC2)cc1OC`, the ED50 in the experiment on Rattus norvegicus [1] was determined as 1.25 mg/kg; in the experiment on Rattus norvegicus [2], 0.16 mg/kg.

Regarding `N#CCN1CCC(Nc2nc3ccccc3n2Cc2ccc(F)cc2)CC1`, the ED50 with Rattus norvegicus [1] is 0.16 mg/kg; in the experiment with Rattus norvegicus [2], 2.5 mg/kg.

`Fc1ccc(Cn2c(NC3CCN(CCC=C4c5ccccc5CCc5ccccc54)CC3)nc3ccccc32)cc1` showed an ED50 in the experiment with Rattus norvegicus [1] above 2.5 mg/kg.

In the case of `Fc1ccc(Cn2c(NC3CCN(CCCOc4ccccc4)CC3)nc3ccccc32)cc1`, the ED50 was determined as 1.25 mg/kg in the experiment with Rattus norvegicus [1] and 0.31 mg/kg in the experiment with Rattus norvegicus [2].

For the compound `COc1cccc(CCN2CCC(Nc3nc4ccccc4n3Cc3ccc(F)cc3)CC2)c1.Cl`, the ED50 in the experiment with Rattus norvegicus [1] and in the experiment on Rattus norvegicus [2] was 0.31 mg/kg in each case.

With `COc1ccc(OCC(O)CN2CCC(Nc3nc4ccccc4n3Cc3ccc(F)cc3)CC2)cc1` (configuration not stated), the ED50 in the experiment on Rattus norvegicus [1] was found to be 1.25 mg/kg; in the experiment with Rattus norvegicus [2], 2.5 mg/kg.

For `Cc1ccc2nc(NC3CCN(CCc4ccccc4)CC3)n(Cc3ccc(F)cc3)c2c1`, the ED50 in the experiment with Rattus norvegicus [1] is above 2.5 mg/kg.

`Cl.Cn1nnn(CCN2CCC(Nc3nc4ccccc4n3Cc3ccc(F)cc3)CC2)c1=O`: the figures for the ED50 in the experiment with Rattus norvegicus [1] and in the experiment on Rattus norvegicus [2] were 0.31 mg/kg and above 2.5 mg/kg, respectively.

For `COc1ccccc1CCN1CCC(Nc2nc3ccccc3n2Cc2ccc(F)cc2)CC1`, the results for the ED50 with Rattus norvegicus [1] and with Rattus norvegicus [2] were 1.25 mg/kg and 0.63 mg/kg, respectively.

For the compound `Cl.N#CCOc1ccc(CCN2CCC(Nc3nc4ccccc4n3Cc3ccc(F)cc3)CC2)cc1`, the ED50 in the experiment with Rattus norvegicus [1] was 0.63 mg/kg; with Rattus norvegicus [2], 0.08 mg/kg.

Regarding `Oc1nc2ccccc2n1CCCN1CCC(Nc2nc3ccccc3n2Cc2ccc(F)cc2)CC1`, the ED50 with Rattus norvegicus [1] amounted to 0.31 mg/kg; in the experiment on Rattus norvegicus [2], 1.25 mg/kg.

`COc1ccc(OC)c(CCN2CCC(Nc3nc4ccccc4n3Cc3ccc(F)cc3)CC2)c1`: the ED50 in the experiment with Rattus norvegicus [1] and in the experiment on Rattus norvegicus [2] was 0.63 mg/kg throughout.

`CCCCOc1ccccc1OCC(O)CN1CCC(Nc2nc3ccccc3n2Cc2ccc(F)cc2)CC1` (configuration not stated): the 50% effect level in the experiment on Rattus norvegicus [1] (ED50) was put at a dose of 2.5 mg/kg.

Regarding `Fc1ccc(Cn2c(NC3CCN(C4CCCCC4)CC3)nc3ccccc32)cc1`, the ED50 in the experiment with Rattus norvegicus [1] is 0.31 mg/kg; in the experiment with Rattus norvegicus [2] it was above 2.5 mg/kg.

Regarding `Cl.Oc1cccc(CCN2CCC(Nc3nc4ccccc4n3Cc3ccc(F)cc3)CC2)c1`, the ED50 with Rattus norvegicus [1] came to 0.16 mg/kg; with Rattus norvegicus [2], 0.31 mg/kg.

Turning to `Fc1ccc(Cn2c(NC3CCN(CCc4cccs4)CC3)nc3ccccc32)cc1`, the ED50 in the experiment with Rattus norvegicus [1] turned out to be 0.16 mg/kg; in the experiment with Rattus norvegicus [2] it was 0.63 mg/kg.

In turn, `COc1ccc(C(=O)N(CCN2CCC(Nc3nc4ccccc4n3Cc3ccc(F)cc3)CC2)C(=O)c2ccc(OC)cc2)cc1.Cl` registered an ED50 with Rattus norvegicus [1] above 2.5 mg/kg.

Take `C=CCOc1ccc(CCN2CCC(Nc3nc4ccccc4n3Cc3ccc(F)cc3)CC2)cc1.Cl`: in the experiment with Rattus norvegicus [1], it took a dose of 2.5 mg/kg to reach the 50% effect level (ED50).

On to `CCCCNC(=O)Oc1ccc(CCN2CCC(Nc3nc4ccccc4n3Cc3ccc(F)cc3)CC2)cc1`, for which it took a dose of 2.5 mg/kg to reach the 50% effect level in the experiment on Rattus norvegicus [1] (ED50).
